Data as given in ChEMBL document CHEMBL3407394, “Synthesis and in vitro anticancer activity evaluation of novel bioreversible phosphate inositol derivatives” (Eur J Med Chem, 2015).
pIC50: −log10 of the molar value.

Experiments:
MDA-MB-231 [1] = test: Cytotoxicity against human MDA-MB-231 cells assessed as growth inhibition after 72 hrs by MTT assay; assay type: functional, cell-based; conditions: MDA-MB-231, 72 h
Procedure, shortened: (§1)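 A549, HeLa and MDA-MB-231 cells were grown in DMEM with 10% FBS and 1% penicillin/streptomycin. About 1000 cells/well were seeded and left 12 h, then exposed to a dilution series in DMSO (final 0.5% DMSO) for 72 h at 37 °C, 5% CO2. MTT in fresh medium was added for 4 h, formazan dissolved in DMSO, and OD570 read. Viability was normalized to vehicle, and IC50 taken by linear regression of concentration-response curves.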

[2] = Cytotoxicity against human MCF10A cells assessed as growth inhibition after 72 hrs by MTT assay; assay type: cell-based; conditions: MCF-10A
Procedure, shortened: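 MCF10A non-cancerous cells were maintained in DMEM/F12 with 5% horse serum. About 1000 cells/well were seeded and attached for 12 h, then dosed over a dilution series (DMSO vehicle, final 0.5%) for 72 h at 37 °C, 5% CO2. MTT in fresh medium ran 4 h, formazan was dissolved in DMSO and OD570 measured. Viability was relative to vehicle-treated cells, and IC50 came from linear regression of concentration-response curves.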

HeLa [3] = test: Cytotoxicity against human HeLa cells assessed as growth inhibition after 72 hrs by MTT assay; assay type: functional, cell-based; procedure, shortened: as §1
[4] = Cytotoxicity against human MCF10A cells assessed as growth inhibition at 10 ug/ml after 72 hrs by MTT assay; assay type: cell-based, MCF-10A; conditions: read-out: GI
Procedure, shortened: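 MCF10A cells in DMEM/F12 plus 5% horse serum, about 1000 per well, were incubated 12 h, then treated at one final well concentration diluted in DMEM (0.5% DMSO) for 72 h, 37 °C, 5% CO2. Viability was by MTT: 4 h in fresh medium, formazan dissolved in DMSO, absorbance at 570 nm, normalized to vehicle controls. Cisplatin in 1% NaCl, pH 7, was the positive control.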

HeLa [5] = test: Cytotoxicity against human HeLa cells assessed as growth inhibition at 10 ug/ml after 72 hrs by MTT assay; assay type: functional; conditions: read-out: GI
Procedure, shortened: (§2)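 Single-concentration screen in A549, HeLa or MDA-MB-231 cells cultured in DMEM, 10% FBS, 1% penicillin/streptomycin. About 1000 cells/well were preincubated 12 h, and compound diluted in DMEM to the final well concentration (0.5% DMSO) for 72 h at 37 °C, 5% CO2. Readout was MTT 4 h, DMSO-solubilized formazan, OD570, with inhibition relative to DMSO vehicle. Cisplatin in 1% NaCl (pH 7) served as positive control.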

MDA-MB-231 [6] = test: Cytotoxicity against human MDA-MB-231 cells assessed as growth inhibition at 10 ug/ml after 72 hrs by MTT assay; assay type: functional; conditions: MDA-MB-231, 72 h, read-out: GI; procedure, shortened: as §2
A549 [7] = test: Cytotoxicity against human A549 cells assessed as growth inhibition at 10 ug/ml after 72 hrs by MTT assay; assay type: functional; conditions: A549, 72 h, read-out: GI; procedure, shortened: as §2
A549 [8] = test: Cytotoxicity against human A549 cells assessed as growth inhibition after 72 hrs by MTT assay; assay type: functional, cell-based; conditions: A549, 72 h; procedure, shortened: as §1

| SMILES | pIC50 (MDA-MB-231 [1]) | pIC50 [2] | pIC50 (HeLa [3]) | inhibition at 72 h, 10 ug/ml [4] | inhibition of growth at 10 µg/mL (HeLa [5]) | inhibition of growth at 10 µg/mL (MDA-MB-231 [6]) | inhibition of growth at 10 µg/mL (A549 [7]) | pIC50 (A549 [8]) |
| --- | --- | --- | --- | --- | --- | --- | --- | --- |
| CC(=O)Oc1ccc(COP(=O)(OCc2ccc(OC(C)=O)cc2)OC2C3OC4OC(C3OCc3ccccc3)C(OCc3ccccc3)C2O4)cc1 (centres undefined) | 5.56 | 4.34 | 5.90 | 20.1% | 100% | 95.8% | 88.9% | 5.17 |
| CC(=O)Oc1ccc(COP(=O)(OCc2ccc(OC(C)=O)cc2)OC2C3OC4OC(C3OCc3ccccc3)C(O[Si](C)(C)C(C)(C)C)C2O4)cc1 (centres undefined) | 5.63 | 4.42 | 5.87 | 100% | 100% | 84.3% | 100% | 5.02 |
| CC(=O)Oc1ccc(COP(=O)(OCc2ccc(OC(C)=O)cc2)OC2C(OCc3ccccc3)C3OCOC(C3OCc3ccccc3)C2OCc2ccccc2)cc1 (centres undefined) | 5.80 | 4.72 | 5.82 | 48.9% | 98.1% | 12.4% | 75.4% | 5.09 |
| CC(=O)Oc1ccc(COP(=O)(OCc2ccc(OC(C)=O)cc2)OC2C(OCc3ccccc3)C3OC(C)OC(C3OCc3ccccc3)C2OCc2ccccc2)cc1 (centres undefined) | 5.55 | 5.09 | 5.55 | 98.1% | 100% | 9.5% | 96.6% | 4.94 |
| CC(=O)Oc1ccc(COP(=O)(OCc2ccc(OC(C)=O)cc2)O[C@H]2[C@@H]3OC(C)(C)O[C@H]3[C@H](OP(=O)(OCc3ccc(OC(C)=O)cc3)OCc3ccc(OC(C)=O)cc3)[C@H]3OC(C)(C)O[C@H]32)cc1 | 6.08 | 4.60 | 6.21 | -10.7% | 100% | 91.8% | 90.1% | 5.63 |
| CC(=O)Oc1ccc(COP(=O)(OCc2ccc(OC(C)=O)cc2)OC2C3OC4OC(C3OCc3ccccc3)C(OP(=O)(OCc3ccc(OC(C)=O)cc3)OCc3ccc(OC(C)=O)cc3)C2O4)cc1 (centres undefined) | 5.82 | < 4.30 | 6.12 | 38.8% | 100% | 99.7% | 98.5% | 5.86 |
| CC(=O)Oc1ccc(COP(=O)(OCc2ccc(OC(C)=O)cc2)OC2C3OCOC(C3OCc3ccccc3)C(OCc3ccccc3)C2OP(=O)(OCc2ccc(OC(C)=O)cc2)OCc2ccc(OC(C)=O)cc2)cc1 (centres undefined) | 6.37 | 6.07 | 6.21 | 90.4% | 100% | 86.8% | 92.1% | 5.70 |
| CC(=O)Oc1ccc(COP(=O)(OCc2ccc(OC(C)=O)cc2)OC2C3OCOC2C(OCc2ccccc2)C(OP(=O)(OCc2ccc(OC(C)=O)cc2)OCc2ccc(OC(C)=O)cc2)C3OCc2ccccc2)cc1 (centres undefined) | 5.63 | 4.63 | 6.02 | 48% | 100% | 99.4% | 43.7% | 5.26 |
| CC(=O)Oc1ccc(COP(=O)(OCc2ccc(OC(C)=O)cc2)O[C@@H]2[C@@H](OCc3ccccc3)[C@H](OP(=O)(OCc3ccc(OC(C)=O)cc3)OCc3ccc(OC(C)=O)cc3)[C@H](OCc3ccccc3)[C@H](OCc3ccccc3)[C@H]2OCc2ccccc2)cc1 | 4.54 | < 4.40 | 4.91 | 10.5% | 27.2% | 88.4% | 27.1% | 4.57 |
| CC(=O)Oc1ccc(COP(=O)(OCc2ccc(OC(C)=O)cc2)OC2C3OC4OC2C(OP(=O)(OCc2ccc(OC(C)=O)cc2)OCc2ccc(OC(C)=O)cc2)C(O4)C3OP(=O)(OCc2ccc(OC(C)=O)cc2)OCc2ccc(OC(C)=O)cc2)cc1 (centres undefined) | 5.72 | < 4.70 | 5.85 | -2.9% | 94.2% | 92.4% | 85.8% | 5.15 |
| CC(=O)Oc1ccc(COP(=O)(OCc2ccc(OC(C)=O)cc2)OC2C3OCOC2C(OP(=O)(OCc2ccc(OC(C)=O)cc2)OCc2ccc(OC(C)=O)cc2)C(OP(=O)(OCc2ccc(OC(C)=O)cc2)OCc2ccc(OC(C)=O)cc2)C3OCc2ccccc2)cc1 (centres undefined) | 5.77 | < 4.70 | 5.97 | 2.5% | 94.3% | 94.4% | 94% | 5.37 |
| C#CCO[C@@H]1[C@@H](OCc2ccccc2)[C@H](OP(=O)(OCc2ccc(OC(C)=O)cc2)OCc2ccc(OC(C)=O)cc2)[C@H](OP(=O)(OCc2ccc(OC(C)=O)cc2)OCc2ccc(OC(C)=O)cc2)[C@H](OP(=O)(OCc2ccc(OC(C)=O)cc2)OCc2ccc(OC(C)=O)cc2)[C@H]1OCc1ccccc1 | < 4.52 | < 4.52 | 4.72 | 15.4% | 100% | 88.1% | 2.5% | < 4.52 |
| CC(=O)Oc1ccc(COP(=O)(OCc2ccc(OC(C)=O)cc2)O[C@@H]2[C@@H](OP(=O)(OCc3ccc(OC(C)=O)cc3)OCc3ccc(OC(C)=O)cc3)[C@H](OCc3ccccc3)[C@@H](OCc3ccccc3)[C@H](OCc3ccccc3)[C@@H]2OP(=O)(OCc2ccc(OC(C)=O)cc2)OCc2ccc(OC(C)=O)cc2)cc1 | 5.48 | < 4.70 | < 4.70 | 55.3% | 68.5% | 52.8% | 34.9% | 5.50 |
